Test [1] is described as follows: Nitric oxide release at 100 to 150 nM in pH7.4 in presence of GSH. The format is functional. Summed up:
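Performed in 0.1 M pH 7.4 phosphate buffer with 1 mM GSH, sparged with inert gas until detector baseline was steady. Prodrug stock injected to final 100–150 nM. NO release followed at 37 °C. Area under the release curve integrated to give mol NO released per mol compound.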

The next test has as its system HL-60. The test is described as follows: Antiproliferative activity against human HL60 cells by MTS assay. It counts as functional, cell-based. Put shortly:
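HL-60 human myeloid leukemia cells grown in RPMI 1640 with 10% FBS, 37 °C, 5% CO2. Seeded 10,000 cells/100 µL; compounds (DMSO stocks serially diluted in PBS, final DMSO 0.5%) added 24 h after plating. Viable cells read by MTS after 3 days. IC50 from nonlinear fit of absorbance vs concentration to a Hill-slope equation.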
Background: Formazan colour is commonly taken as a measure of viable cells.

SMILES strings stand for the structures. pIC50: −log10 of the molar value. Bounds are passed on as bounds.

Turning to `CN(C(=O)c1ccccc1)c1cc(O/N=[N+](\[O-])N(C)C)c([N+](=O)[O-])cc1[N+](=O)[O-]`, the Activity in test [1] stood at 99%. Also, the pIC50 in the test with HL-60 was 5.80.
For the compound `CC(=O)Nc1ccc(S(=O)(=O)Oc2cc(O/N=[N+](\[O-])N(C)C)c([N+](=O)[O-])cc2[N+](=O)[O-])cc1`, the Activity in test [1] came to 96%. For the same compound, the pIC50 with HL-60 was 5.41.
In the same order, the values of `CC(=O)Nc1ccc(C(=O)Oc2cc(O/N=[N+](\[O-])N(C)C)c([N+](=O)[O-])cc2[N+](=O)[O-])cc1` are 20% and 4.66.
In the same order, the values of `CN(C)/[N+]([O-])=N/Oc1cc(OC(=O)c2cccnc2)c([N+](=O)[O-])cc1[N+](=O)[O-]` are 4% and less than 4.60.
Consider `CNc1ccc(C(=O)Oc2cc(O/N=[N+](\[O-])N(C)C)c([N+](=O)[O-])cc2[N+](=O)[O-])cc1`, for which the Activity in test [1] is 73%. In the test with HL-60, this compound had a pIC50 of 5.41.
Taken in the same sequence, the figures for `CCN(C(=O)c1ccccc1)c1cc(O/N=[N+](\[O-])N(C)C)c([N+](=O)[O-])cc1[N+](=O)[O-]` were 100% and 5.85.
With `COc1ccc2cc(C(C)C(=O)Oc3cc(O/N=[N+](\[O-])N(C)C)c([N+](=O)[O-])cc3[N+](=O)[O-])ccc2c1` (stereo not given), in test [1], the Activity was 5%. The pIC50 in the test on HL-60 is less than 4.60.
In the same order, the values of `CC(C)Cc1ccc(C(C)C(=O)Oc2cc(O/N=[N+](\[O-])N(C)C)c([N+](=O)[O-])cc2[N+](=O)[O-])cc1` (stereo not given) are 0% and less than 4.60.
Taken in the same sequence, the figures for `CN(C)c1ccc(C(=O)Oc2cc(O/N=[N+](\[O-])N(C)C)c([N+](=O)[O-])cc2[N+](=O)[O-])cc1` were 30% and less than 4.60.
Take `CN(C)/[N+]([O-])=N/Oc1cc(OC(=O)c2ccc(N)cc2)c([N+](=O)[O-])cc1[N+](=O)[O-]`: the Activity in test [1] is 63%. Further, the pIC50 with HL-60 was 4.89.
For `CC(=O)Nc1ccc(Oc2cc(O/N=[N+](\[O-])N(C)C)c([N+](=O)[O-])cc2[N+](=O)[O-])cc1`, the Activity in test [1] was found to be 93%. In addition, the pIC50 in the test on HL-60 was 5.64.
Taken in the same sequence, the figures for `CN(C)/[N+]([O-])=N\Oc1cc(O)c([N+](=O)[O-])cc1[N+](=O)[O-]` were 0% and less than 4.60.
Regarding `CN(C)/[N+]([O-])=N/Oc1cc(Nc2ccc(CO)cc2)c([N+](=O)[O-])cc1[N+](=O)[O-]`, the Activity in test [1] was 100%. Also, the pIC50 with HL-60 is 5.17.
Taken in the same sequence, the figures for `CC(=O)Oc1ccccc1C(=O)Oc1cc(O/N=[N+](\[O-])N(C)C)c([N+](=O)[O-])cc1[N+](=O)[O-]` were 7% and less than 4.60.
Taken in the same sequence, the figures for `CN(C)/[N+]([O-])=N/Oc1cc(OC(=O)c2ccccc2)c([N+](=O)[O-])cc1[N+](=O)[O-]` were 15% and less than 4.60.

The pIC50 is the negative decadic logarithm of the IC50, by convention in mol/L.

The record behind these values is ChEMBL document CHEMBL1144008, “Synthesis, nitric oxide release, and anti-leukemic activity of glutathione-activated nitric oxide prodrugs: Structural analogues of PABA/NO, an anti-cancer lead compound” (Bioorg Med Chem, 2008).
